Test: organ radiation dose estimates, OLINDA 1.1, ICRP-60
Assay type: in vivo, human
How it was run: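 Whole-body PET-MR ran as nine scans to 214 min. Organ VOIs were drawn in AMIDE, giving decay-corrected %IA per VOI; remainder = whole body minus measured organs. TIACs came from the exponential model (EXM) in OLINDA 1.1. Per-participant organ doses used 70 kg adult male or 55 kg female models in OLINDA 1.1. Effective dose (mSv) = organ absorbed doses × ICRP-60 tissue weighting factors.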

COC(=O)[C@@H](N)CC(=O)Nc1ccc2c(c1)Cc1cc([18F])ccc1-2 [[^18F]RP-115, methyl N^4-(7-[^18F]fluoro-9H-fluoren-2-yl)asparaginate]
Effective dose (whole body) (F1 (189 MBq)): 5.42 mSv
Estimated absorbed dose, Adrenals (F1 (189 MBq)): 3.89 mGy
Estimated absorbed dose, Brain (F1 (189 MBq)): 3.40 mGy
Estimated absorbed dose, Breasts (F1 (189 MBq)): 1.79 mGy
Estimated absorbed dose, Gallbladder wall (F1 (189 MBq)): 4.40 mGy
Estimated absorbed dose, Heart wall (F1 (189 MBq)): 4.25 mGy
Estimated absorbed dose, Kidneys (F1 (189 MBq)): 32.5 mGy
Estimated absorbed dose, Liver (F1 (189 MBq)): 7.85 mGy
Estimated absorbed dose, Lower large intestine wall (F1 (189 MBq)): 2.64 mGy
Estimated absorbed dose, Lungs (F1 (189 MBq)): 12.3 mGy
Estimated absorbed dose, Muscle (F1 (189 MBq)): 2.06 mGy
Estimated absorbed dose, Osteogenic cells (F1 (189 MBq)): 2.94 mGy
Estimated absorbed dose, Ovaries (F1 (189 MBq)): 2.83 mGy
Estimated absorbed dose, Pancreas (F1 (189 MBq)): 6.10 mGy
Estimated absorbed dose, Red marrow (F1 (189 MBq)): 2.15 mGy
Estimated absorbed dose, Remainder (F1 (189 MBq)): 2.62 mGy
Estimated absorbed dose, Skin (F1 (189 MBq)): 1.44 mGy
Estimated absorbed dose, Small intestine (F1 (189 MBq)): 6.06 mGy
Estimated absorbed dose, Spleen (F1 (189 MBq)): 8.87 mGy
Estimated absorbed dose, Stomach wall (F1 (189 MBq)): 2.68 mGy
Estimated absorbed dose, Thymus (F1 (189 MBq)): 7.08 mGy
Estimated absorbed dose, Thyroid (F1 (189 MBq)): 1.88 mGy
Estimated absorbed dose, Upper, lower intestine wall (F1 (189 MBq)): 3.09 mGy
Estimated absorbed dose, Urinary bladder wall (F1 (189 MBq)): 18.8 mGy
Estimated absorbed dose, Uterus (F1 (189 MBq)): 4.21 mGy
Effective dose (whole body) (F2, no voiding (355 MBq)): 10.6 mSv
Estimated absorbed dose, Adrenals (F2, no voiding (355 MBq)): 7.74 mGy
Estimated absorbed dose, Brain (F2, no voiding (355 MBq)): 5.65 mGy
Estimated absorbed dose, Breasts (F2, no voiding (355 MBq)): 2.93 mGy
Estimated absorbed dose, Gallbladder wall (F2, no voiding (355 MBq)): 7.35 mGy
Estimated absorbed dose, Heart wall (F2, no voiding (355 MBq)): 6.61 mGy
Estimated absorbed dose, Kidneys (F2, no voiding (355 MBq)): 93.4 mGy
Estimated absorbed dose, Liver (F2, no voiding (355 MBq)): 14.6 mGy
Estimated absorbed dose, Lower large intestine wall (F2, no voiding (355 MBq)): 4.26 mGy
Estimated absorbed dose, Lungs (F2, no voiding (355 MBq)): 25.5 mGy
Estimated absorbed dose, Muscle (F2, no voiding (355 MBq)): 3.45 mGy
Estimated absorbed dose, Osteogenic cells (F2, no voiding (355 MBq)): 4.69 mGy
Estimated absorbed dose, Ovaries (F2, no voiding (355 MBq)): 5.22 mGy
Estimated absorbed dose, Pancreas (F2, no voiding (355 MBq)): 7.78 mGy
Estimated absorbed dose, Red marrow (F2, no voiding (355 MBq)): 3.77 mGy
Estimated absorbed dose, Remainder (F2, no voiding (355 MBq)): 4.65 mGy
Estimated absorbed dose, Skin (F2, no voiding (355 MBq)): 2.31 mGy
Estimated absorbed dose, Small intestine (F2, no voiding (355 MBq)): 8.35 mGy
Estimated absorbed dose, Spleen (F2, no voiding (355 MBq)): 5.86 mGy
Estimated absorbed dose, Stomach wall (F2, no voiding (355 MBq)): 4.40 mGy
Estimated absorbed dose, Thymus (F2, no voiding (355 MBq)): 7.57 mGy
Estimated absorbed dose, Thyroid (F2, no voiding (355 MBq)): 17.0 mGy
Estimated absorbed dose, Upper, lower intestine wall (F2, no voiding (355 MBq)): 5.04 mGy
Estimated absorbed dose, Urinary bladder wall (F2, no voiding (355 MBq)): 32.9 mGy
Estimated absorbed dose, Uterus (F2, no voiding (355 MBq)): 47.2 mGy
Effective dose (whole body) (F3 (117 MBq)): 2.67 mSv
Estimated absorbed dose, Adrenals (F3 (117 MBq)): 2.50 mGy
Estimated absorbed dose, Brain (F3 (117 MBq)): 1.60 mGy
Estimated absorbed dose, Breasts (F3 (117 MBq)): 1.13 mGy
Estimated absorbed dose, Gallbladder wall (F3 (117 MBq)): 2.95 mGy
Estimated absorbed dose, Heart wall (F3 (117 MBq)): 2.26 mGy
Estimated absorbed dose, Kidneys (F3 (117 MBq)): 21.0 mGy
Estimated absorbed dose, Liver (F3 (117 MBq)): 5.81 mGy
Estimated absorbed dose, Lower large intestine wall (F3 (117 MBq)): 1.47 mGy
Estimated absorbed dose, Lungs (F3 (117 MBq)): 5.47 mGy
Estimated absorbed dose, Muscle (F3 (117 MBq)): 1.29 mGy
Estimated absorbed dose, Osteogenic cells (F3 (117 MBq)): 1.94 mGy
Estimated absorbed dose, Ovaries (F3 (117 MBq)): 1.63 mGy
Estimated absorbed dose, Pancreas (F3 (117 MBq)): 2.85 mGy
Estimated absorbed dose, Red marrow (F3 (117 MBq)): 1.36 mGy
Estimated absorbed dose, Remainder (F3 (117 MBq)): 1.61 mGy
Estimated absorbed dose, Skin (F3 (117 MBq)): 0.945 mGy
Estimated absorbed dose, Small intestine (F3 (117 MBq)): 3.30 mGy
Estimated absorbed dose, Spleen (F3 (117 MBq)): 3.02 mGy
Estimated absorbed dose, Stomach wall (F3 (117 MBq)): 1.68 mGy
Estimated absorbed dose, Thymus (F3 (117 MBq)): 2.23 mGy
Estimated absorbed dose, Thyroid (F3 (117 MBq)): 2.03 mGy
Estimated absorbed dose, Upper, lower intestine wall (F3 (117 MBq)): 1.91 mGy
Estimated absorbed dose, Urinary bladder wall (F3 (117 MBq)): 1.57 mGy
Estimated absorbed dose, Uterus (F3 (117 MBq)): 3.93 mGy
Effective dose (whole body) (F4 (167 MBq)): 3.90 mSv
Estimated absorbed dose, Adrenals (F4 (167 MBq)): 3.19 mGy
Estimated absorbed dose, Brain (F4 (167 MBq)): 2.79 mGy
Estimated absorbed dose, Breasts (F4 (167 MBq)): 1.47 mGy
Estimated absorbed dose, Gallbladder wall (F4 (167 MBq)): 3.08 mGy
Estimated absorbed dose, Heart wall (F4 (167 MBq)): 4.15 mGy
Estimated absorbed dose, Kidneys (F4 (167 MBq)): 28.1 mGy
Estimated absorbed dose, Liver (F4 (167 MBq)): 6.41 mGy
Estimated absorbed dose, Lower large intestine wall (F4 (167 MBq)): 2.09 mGy
Estimated absorbed dose, Lungs (F4 (167 MBq)): 9.27 mGy
Estimated absorbed dose, Muscle (F4 (167 MBq)): 1.67 mGy
Estimated absorbed dose, Osteogenic cells (F4 (167 MBq)): 2.46 mGy
Estimated absorbed dose, Ovaries (F4 (167 MBq)): 2.39 mGy
Estimated absorbed dose, Pancreas (F4 (167 MBq)): 3.95 mGy
Estimated absorbed dose, Red marrow (F4 (167 MBq)): 1.79 mGy
Estimated absorbed dose, Remainder (F4 (167 MBq)): 2.14 mGy
Estimated absorbed dose, Skin (F4 (167 MBq)): 1.19 mGy
Estimated absorbed dose, Small intestine (F4 (167 MBq)): 6.82 mGy
Estimated absorbed dose, Spleen (F4 (167 MBq)): 3.11 mGy
Estimated absorbed dose, Stomach wall (F4 (167 MBq)): 2.19 mGy
Estimated absorbed dose, Thymus (F4 (167 MBq)): 4.01 mGy
Estimated absorbed dose, Thyroid (F4 (167 MBq)): 2.31 mGy
Estimated absorbed dose, Upper, lower intestine wall (F4 (167 MBq)): 2.83 mGy
Estimated absorbed dose, Urinary bladder wall (F4 (167 MBq)): 4.93 mGy
Estimated absorbed dose, Uterus (F4 (167 MBq)): 6.49 mGy
Effective dose (whole body) (Female n=4, mean±SD): 0.0262±0.00361 mSv/MBq
Estimated dose, Adrenals (Female n=4, mean±SD): 0.0207±0.00119 mGy/MBq
Estimated dose, Brain (Female n=4, mean±SD): 0.0161±0.0018 mGy/MBq
Estimated dose, Breasts (Female n=4, mean±SD): 0.00903±0.000633 mGy/MBq
Estimated dose, Gallbladder wall (Female n=4, mean±SD): 0.0219±0.00297 mGy/MBq
Estimated dose, Heart wall (Female n=4, mean±SD): 0.0213±0.00289 mGy/MBq
Estimated dose, Kidneys (Female n=4, mean±SD): 0.196±0.0451 mGy/MBq
Estimated dose, Liver (Female n=4, mean±SD): 0.0426±0.00491 mGy/MBq
Estimated dose, Lower, large intestine wall (Female n=4, mean±SD): 0.0128±0.000858 mGy/MBq
Estimated dose, Lungs (Female n=4, mean±SD): 0.0598±0.0109 mGy/MBq
Estimated dose, Muscle (Female n=4, mean±SD): 0.0104±0.00065 mGy/MBq
Estimated dose, Osteogenic cells (Female n=4, mean±SD): 0.0150±0.00144 mGy/MBq
Estimated dose, Ovaries (Female n=4, mean±SD): 0.0145±0.000479 mGy/MBq
Estimated dose, Pancreas (Female n=4, mean±SD): 0.0256±0.00462 mGy/MBq
Estimated dose, Red marrow (Female n=4, mean±SD): 0.0111±0.000499 mGy/MBq
Estimated dose, Remainder (Female n=4, mean±SD): 0.0134±0.000535 mGy/MBq
Estimated dose, Skin (Female n=4, mean±SD): 0.00734±0.000677 mGy/MBq
Estimated dose, Small intestine (Female n=4, mean±SD): 0.0312±0.00733 mGy/MBq
Estimated dose, Spleen (Female n=4, mean±SD): 0.0270±0.0139 mGy/MBq
Estimated dose, Stomach wall (Female n=4, mean±SD): 0.0135±0.000943 mGy/MBq
Estimated dose, Thymus (Female n=4, mean±SD): 0.0255±0.00826 mGy/MBq
Estimated dose, Thyroid (Female n=4, mean±SD): 0.0223±0.0174 mGy/MBq

— publication PMC13170702 (Nuclear medicine and biology, 2025)
